PAD4 FP inh: blocks human protein arginine deiminase 4 | recombinant PAD4, RCA probe fluorescence polarization | inhibition, % at 6.36 µM | 330,000 compounds, 0.41% hits | AID 485272;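 active means percent inhibition above a cutoff equal to the mean of all tested compounds plus 3 SD, cut at about 15% in these data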;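 further: 0% = PAD4 with RCA probe and DMSO and 100% = probe without PAD4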
PRMT1 inh: PRMT1 (human) inhibition, primary screen. Q99873. recombinant PRMT1, activity-based probe fluorescence polarization. inhibition, % at 2.79 µM. 370,000 compounds, 1.3% hits. AID 652257;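 active means inhibition above about 21% made by adding two undisclosed values, limit read from the data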
RBBP9 inhibitor: blocks human serine hydrolase RBBP9. recombinant RBBP9, FP-Rh probe fluorescence polarization. O75884. 220,000 compounds, 0.2% hits. inhibition, % at 7.94 µM;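 active means inhibition above the campaign mean of all tested compounds plus 3 SD, cut at about 14% in these data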;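 further: plate controls were DMSO wells with RBBP9 for no effect and wells lacking RBBP9 protein for full effect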
Target sequence (O75884 whole entry, looked up): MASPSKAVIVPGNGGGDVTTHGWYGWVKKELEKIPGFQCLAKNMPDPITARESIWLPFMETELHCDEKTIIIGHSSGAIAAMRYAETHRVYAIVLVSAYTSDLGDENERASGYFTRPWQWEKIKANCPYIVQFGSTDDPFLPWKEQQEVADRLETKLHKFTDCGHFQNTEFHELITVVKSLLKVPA
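Material: RBBP9 protein. Amount: RBBP9 at 2.5 µM in dispensed solution, before mixing. Schedule: 30 min then 45 min, 25 °C. Medium: Tris buffer pH 8.0, NaCl, Pluronic. Measured by: fluorescence polarization. Measure: percent inhibition from mP, scaled between DMSO and no-protein wells. Replication: one well per compound.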
PME-1 inh: PME-1 (human) inhibition. 320,000 compounds, 0.53% hits. AID 2130. inhibition, % at 5.9 µM. recombinant PME-1, FP-Rh probe fluorescence polarization;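 active means inhibition above the campaign mean of all compounds plus 3 SD, cut at about 26% in these data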;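 further: competitive labeling of PME-1 active site by serine hydrolase directed probe; 0% = PME-1 with DMSO and 100% = wells lacking PME-1 enzyme; inhibitors block probe labeling so polarization falls and inhibition rises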
Target sequence (Q9Y570 whole entry, looked up): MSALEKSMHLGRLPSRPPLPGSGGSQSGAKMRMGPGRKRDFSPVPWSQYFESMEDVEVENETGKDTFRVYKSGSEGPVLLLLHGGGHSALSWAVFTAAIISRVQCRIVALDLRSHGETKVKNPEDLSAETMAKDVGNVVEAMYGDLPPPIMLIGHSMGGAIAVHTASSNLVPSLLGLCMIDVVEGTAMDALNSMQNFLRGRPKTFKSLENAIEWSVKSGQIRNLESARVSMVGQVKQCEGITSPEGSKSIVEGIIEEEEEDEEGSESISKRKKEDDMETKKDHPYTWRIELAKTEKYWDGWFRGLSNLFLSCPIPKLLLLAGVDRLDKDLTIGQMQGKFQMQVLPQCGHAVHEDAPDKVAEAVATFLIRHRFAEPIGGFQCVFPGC
Fam108B counter: Fam108B inhibition, counter-screen for RBBP9 inhibitors; recombinant Fam108B, FP-Rh probe fluorescence polarization; inhibition, % at 9.51 µM; 300,000 compounds, 0.33% hits;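 active means inhibition above the screen mean inhibition plus 3 SD, computed separately per campaign, cut at about 18% in these data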;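 further: inhibitors lower polarization as less probe binds the enzyme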
GSTO1 counter: counter-screen for RBBP9 inhibitors: inhibitors of human GSTO1; P78417; recombinant GSTO1, activity-based probe fluorescence polarization; inhibition, % at 5.96 µM; 300,000 compounds, 1.1% hits; AID 1974;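 active means inhibition above the campaign mean inhibition plus 3 SD, cut at about 35% in these data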;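 further: 0% = GSTO1-1 with DMSO and 100% = wells lacking GSTO1-1 enzyme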
* marks the source's active call; other numbers are inactive results; · = no result given. The list is not random: actives were taken first. Their share in the collection is about 2.3%.

SMILES	PAD4 FP inh	PRMT1 inh	RBBP9 inhibitor	PME-1 inh	Fam108B counter	GSTO1 counter
COc1ccc(-c2csc(NC(=O)c3ccccc3NS(=O)(=O)c3ccc(F)c(F)c3)n2)cc1	-8	2	-4	31*	18	-48
Cc1cc(NC(=O)CN2CCN(S(=O)(=O)c3ccc(Cl)cc3)CC2)no1	-6	-2	-12	-6	-2	2
C/C(=N\Nc1ccccc1C(=O)O)c1ccncc1	-4	-1	·	73*	-1	-1
O=C1CC(SCc2nc3ccccc3[nH]2)C(=O)N1c1cccc(Cl)c1 (centres undefined)	-1	31*	-5	-2	4	11
O=C(CN1CCCc2ccccc21)Nc1cc(S(=O)(=O)N2CCCC2)ccc1Cl	-7	2	·	73*	·	·
CC(C)N1C(=O)N(c2ccc(Cl)cc2)C(C)(O)CC1(C)C (centres undefined)	0	-2	·	-3	5	1
CC(C)(CC(=O)O)CC(=O)NCc1c(Cl)cccc1Sc1ccc(Cl)cc1	-5	4	-3	1	-3	37*
N#Cc1c(NC(=O)c2ccccc2Cl)n(Cc2ccccc2)c2nc3ccccc3nc12	-6	2	-3	12	12	47*
CCOC(=O)c1[nH]c2ccc(F)cc2c1NC(=O)c1cc(OC)c(OC)c(OC)c1	8	3	-11	-1	8	-10
CC/C(=N\NC(=O)c1cccnc1)c1ccc2c(c1)OCCO2	-2	0	5	-5	2	3
Cc1[nH]ncc1-c1nc2ccccc2[nH]1	5	-8	·	-3	1	-1
CCOC(=O)c1c(CC(C)C)csc1NC(=O)COC(=O)c1cnc(C)cn1	·	-8	·	·	·	·
COc1cc(/C=N/NC(=O)c2cccc(S(=O)(=O)N3CCCC3)c2)ccc1O	1	2	·	5	1	2
CCCN(CC(=O)Nc1ccccc1C)C(=O)c1ccc(S(=O)(=O)N2CCCC2)cc1	3	1	·	-1	2	9
CCCCCNC(=O)C(C1CC1)n1c(=O)c(-c2ccco2)nc2ccccc21 (centres undefined)	·	22*	·	·	·	·
O=C1CC(SCc2nc3ccccc3[nH]2)C(=O)N1c1ccc(F)cc1 (centres undefined)	-7	14	0	3	-2	16
O=S1(=O)c2ccccc2N=NN1Cc1ccc(Cl)c(Cl)c1	-7	·	7	3	0	35*
COc1ccccc1NS(=O)(=O)c1cc(NC(=O)C2CCCC2)ccc1N1CCOCC1	-4	23*	-8	-5	-4	-15
CNc1ccccc1	-1	-1	·	-1	·	·
c1ccc(-n2cccc2CNC2CCCCC2)cc1	1	·	-6	-6	-1	7
Cc1ccccc1-c1ccc(Nc2ccc(N3CCOCC3)cc2)nn1	-4	·	8	-6	0	6
CCSc1nnc(NC(=O)CSc2nc(CC)nc3c2c(=O)n(C)c(=O)n3C)s1	0	1	-1	2	6	36*
CC(=O)N1CCc2c(sc(NC(=O)C3CC3)c2-c2nc3ccccc3s2)C1	2	30*	-7	-2	-5	6
CC(=O)Nc1ccc(S(=O)(=O)NCc2nc(-c3ccccc3)no2)cc1	2	0	·	-3	1	13
Cc1ccc(NC(=S)NC(=O)c2ccc(-c3ccc(Cl)cc3)o2)c(O)c1	4	-2	-6	30*	-7	-6
SMILES	PAD4 FP inh	PRMT1 inh	RBBP9 inhibitor	PME-1 inh	Fam108B counter	GSTO1 counter
CC1=NN(c2ccccc2C(=O)O)C(=O)C1N=Nc1ccccc1 (centres undefined)	-5	0	·	16	7	36*
NC(=O)c1ccc(-n2nnnc2Oc2ccccc2)cc1	1	1	-2	2	-2	3
O=C(O)C1OC(Oc2cc3oc(-c4ccccc4)cc(=O)c3c(O)c2O)C(O)C(O)C1O (centres undefined)	-3	28*	4	-3	2	37*
Cn1c(SCC(=O)c2cc(Cl)c(Cl)s2)nnc1-c1ccco1	-4	3	-5	-1	-4	44*
COc1ccc(CCn2c(Br)nc3c2c(=O)[nH]c(=O)n3C)cc1	-13	1	-5	-7	-3	8
COc1cc(C(C)=O)ccc1OCc1cc(C(=O)N2CCSCC2)no1	-2	-1	·	4	-3	5
Cc1noc(NS(=O)(=O)c2ccc(NC(=O)Nc3ccc(Cl)c(Cl)c3)cc2)c1C	-32	-2	-3	51*	8	-35
CC(=O)c1ccc(N2CCN(C(=O)c3ccc(Cn4c(=S)[nH]c5ccc(N6CCOCC6)cc5c4=O)cc3)CC2)cc1	-1	-4	-4	-1	-1	35*
O=C(Nc1cccc2ncccc12)c1ccc(-c2ccc(Br)cc2)o1	-8	25*	-3	-1	-1	5
O=C(C1=C(O)C(=O)N(c2ncccn2)C1c1cccc(Cl)c1)c1ccco1 (centres undefined)	-7	7	-3	-4	3	-13
Cc1ccccc1NC(=O)CC1SCCNC1=O (centres undefined)	4	22*	1	2	1	-5
COc1cccc(C(=O)NCC(=O)OCC(=O)Nc2ncc(Cl)cc2Cl)c1	0	-1	-5	7	6	3
COc1cc(C)c(C(=O)Oc2cc(C)c(C(=O)O)c(O)c2C)c(O)c1C(=O)O	-1	-1	·	-4	2	5
CC(C)(C)c1ccc(OCc2ccc(C(=O)N/N=C/c3ccc(O)c(O)c3)cc2)cc1	-1	-3	-8	17	27*	-3
O=C(NN1C(=O)c2ccccc2NC1c1cccnc1)c1ccc([N+](=O)[O-])cc1 (centres undefined)	1	-2	-4	6	4	10
O=C(NCc1ccc2c(c1)OCO2)C1CCC(CNS(=O)(=O)c2ccccc2)CC1 (centres undefined)	-4	-6	-9	1	3	2
O=C(NCC(c1cccs1)N1CCOCC1)c1ccccc1NS(=O)(=O)c1ccc(Cl)c([N+](=O)[O-])c1 (centres undefined)	-2	-1	-2	2	-2	50*
O=C1/C(=C/c2ccncc2)SC(=S)N1Nc1ccccc1	-7	17	-6	0	3	36*
O=C(CC(=O)c1ccccc1)Nc1cccc([N+](=O)[O-])c1	·	3	·	·	·	·
Cn1ncc2c(c(SCc3ccc(Cl)cc3Cl)nn2C)c1=O	1	22*	-9	1	1	2
O=C(O)/C(=C\c1ccc(Cl)c([N+](=O)[O-])c1)c1ccc(S(=O)(=O)N2CCCCC2)s1	-1	5	-10	0	-3	62*
Nc1n[nH]c(C2CC2)c1N=Nc1ccc(Cl)c(Cl)c1	1	0	-3	31*	5	-14
CSc1sc(-c2ccnc(=S)[nH]2)c(-c2ccccc2)c1C#N	-1	2	-1	4	1	-11
